Experimental data reported in ChEMBL document CHEMBL3797028, “Novel S1P1 receptor agonists - Part 4: Alkylaminomethyl substituted aryl head groups” (Eur J Med Chem, 2016).
The source made the active and inactive calls. The rule behind the calls is not given here.

Legend:
[1] = target: Sphingosine 1-phosphate receptor 3 (Homo sapiens, UniProt Q99500); experiment: Agonist activity at human recombinant S1PR3 expressed in CHO cell membranes assessed as [35S]GTPgammaS binding preincubated for 30 mins followed by [35S]GTPgammaS addition measured after 1 hr by topcount analysis; type: functional
Procedure, shortened: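 Membranes from CHO cells expressing recombinant human S1P1 or S1P3 were used. Buffer was 20 mM Hepes pH 7.4, 100 mM NaCl, 5 mM MgCl2, 0.1% fatty-acid-free BSA, 2.5% DMSO and 50 pM 35S-GTPgammaS. GDP was […] for S1P3. Compound was preincubated 30 min at rt, then incubated 1 h at rt with 35S-GTPgammaS. Bound label was collected by filtration and counted. Specific binding was taken against 10 uM S1P. EC50 was the 50%-of-specific-binding concentration, reported as the geometric mean of at least three independent duplicate runs.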

[2] = Plasma concentration in Wistar rat at 10 mg/kg administered as single dose through oral gavage after 24 hrs by LC-MS/MS analysis; type: ADME, organism-based
Procedure, shortened: (§1)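 Single oral gavage dose to male Wistar rats in DMSO/7.5% succinylated gelatine (final 5% DMSO). Blood was drawn into EDTA at the lymphocyte-count timepoints. Plasma was prepared at 3000 g for 10 min at 4 °C and analysed by LC-MS/MS after protein precipitation.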

Liver microsome = experiment: Unbound fraction corrected apparent intrinsic clearance in Wistar rat liver microsomes at 1 uM after 2.5 to 15 mins by LC-MS/MS analysis in presence of NADPH; type: ADME
Procedure, shortened: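 Apparent CLint was measured by microsomal substrate depletion: 1 uM start, 0.5 mg/mL rat liver microsomes, pH 7.4, 37 °C, NADPH-regenerating system, sampling 0–15 min, LC-MS/MS. It was then divided by the unbound microsomal fraction, which was determined by rapid equilibrium dialysis of 1 mg/mL microsomes for 6 h at 37 °C.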

Rattus norvegicus [3] = experiment: Change in circulating lymphocyte count in Wistar rat at 10 mg/kg administered as single dose through oral gavage after 6 hrs relative to control; type: functional
Procedure, shortened: (§2)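 Male Wistar rats (RccHan:WIST; n = 6) were given a single oral gavage dose of compound in DMSO plus 7.5% succinylated gelatine (final 5% DMSO). Blood lymphocytes were counted just before dosing and at later timepoints. Percent change was calculated per animal relative to the pre-dose value and compared with a vehicle-treated group, reported as the mean. A ±15% change was treated as baseline, and a reduction of about 60% or more as maximal.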

[4] = Fraction unbound in Wistar rat liver microsomes incubated for 6 hrs by LC-MS/MS based equilibrium dialysis method; type: ADME
Procedure, shortened: (§3)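 Rapid equilibrium dialysis was run on a shaker for 6 h at 37 °C. The donor side held rat plasma (pH 7.2–7.6) or 1 mg/mL rat liver microsomes in phosphate buffer pH 7.4. The receiver side held phosphate buffer pH 7.4. Both sides were measured by LC-MS/MS to give free fraction and recovery.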

[5] = Fraction unbound in Wistar rat plasma incubated for 6 hrs by LC-MS/MS based equilibrium dialysis method; type: ADME, cell-free; procedure, shortened: as §3
[6] = Plasma concentration in Wistar rat at 10 mg/kg administered as single dose through oral gavage after 3 hrs by LC-MS/MS analysis; type: ADME, organism-based; procedure, shortened: as §1
[7] = Apparent intrinsic clearance in Wistar rat liver microsomes at 1 uM after 2.5 to 15 mins by LC-MS/MS analysis in presence of NADPH; type: ADME; details: read-out: CLH(app)
Procedure, shortened: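 Compound at 1 uM starting concentration was depleted by 0.5 mg/mL rat liver microsomes in 100 mM sodium phosphate pH 7.4 at 37 °C, with shaking under air. Reactions were started with an NADPH-regenerating system. Samples were taken at 0, 2.5, 5, 10 and 15 min, quenched in ice-cold methanol and analysed by LC-MS/MS. CLint,app came from first-order decay fitting.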

Rattus norvegicus [8] = experiment: Change in circulating lymphocyte count in Wistar rat at 10 mg/kg administered as single dose through oral gavage after 3 hrs relative to control; type: functional; procedure, shortened: as §2
[9] = Plasma concentration in Wistar rat at 10 mg/kg administered as single dose through oral gavage after 6 hrs by LC-MS/MS analysis; type: ADME, organism-based; procedure, shortened: as §1
Rattus norvegicus [10] = experiment: Change in circulating lymphocyte count in Wistar rat at 10 mg/kg administered as single dose through oral gavage after 24 hrs relative to control; type: functional; procedure, shortened: as §2
Rattus norvegicus [11] = species: Rattus norvegicus; experiment: Intrinsic clearance in rat liver microsomes scaled to body weight; details: in vitro
[12] = Apparent oral clearance in Wistar rat plasma at 1 to 10 mg/kg administered through gavage by LC-MS/MS analysis; type: ADME, organism-based
Procedure, shortened: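 Male Wistar rats received a single oral gavage dose of compound dissolved in DMSO and added to 7.5% succinylated gelatine in water (final 5% DMSO). EDTA plasma was spun at 3000 g for 10 min at 4 °C and analysed by LC-MS/MS after protein precipitation. Oral clearance was estimated from the plasma concentration–time data. In vivo intrinsic clearance used the well-stirred liver model, assuming complete absorption.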

[13] = Distribution coefficient, log D between 1-octonol and phosphate buffer at pH 7; type: physicochemical; details: 1-octanol/phosphate buffer
Procedure, shortened: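 Partition was between 1-octanol and phosphate buffer at pH 7.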

[14] = target: T1, Sphingosine 1-phosphate receptor 1 (Homo sapiens, UniProt P21453); experiment: Agonist activity at human recombinant S1PR1 expressed in CHO cell membranes assessed as [35S]GTPgammaS binding preincubated for 30 mins followed by [35S]GTPgammaS addition measured after 1 hr by topcount analysis
[15] = Selectivity ratio of EC50 for human recombinant S1PR3 expressed in CHO cell membranes to EC50 for human recombinant S1PR1 expressed in CHO cell membranes; type: cell-based
Procedure, shortened: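 Compound and membranes are pre-incubated 30 min at rt, then incubated 1 h at rt, filtered and counted. EC50 is the concentration giving 50% of S1P-defined specific binding, as the geometric mean of ≥3 independent duplicate runs. Ratio = EC50 S1PR3/EC50 S1PR1.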

[16] = Drug recovery in Wistar rat liver microsomes incubated for 6 hrs by LC-MS/MS based equilibrium dialysis method; type: ADME; details: read-out: Drug recovery; procedure, shortened: as §3
[17] = target: T1, Sphingosine 1-phosphate receptor 1; experiment: Partial agonist activity at human recombinant S1PR1 expressed in CHO cells by receptor internalization assay; type: cell-based
[18] = Plasma concentration in Wistar rat at 10 mg/kg administered as single dose through oral gavage after 72 hrs by LC-MS/MS analysis; type: ADME, organism-based; procedure, shortened: as §1

Sphingosine 1-phosphate receptor 3, sequence (Q99500 whole entry): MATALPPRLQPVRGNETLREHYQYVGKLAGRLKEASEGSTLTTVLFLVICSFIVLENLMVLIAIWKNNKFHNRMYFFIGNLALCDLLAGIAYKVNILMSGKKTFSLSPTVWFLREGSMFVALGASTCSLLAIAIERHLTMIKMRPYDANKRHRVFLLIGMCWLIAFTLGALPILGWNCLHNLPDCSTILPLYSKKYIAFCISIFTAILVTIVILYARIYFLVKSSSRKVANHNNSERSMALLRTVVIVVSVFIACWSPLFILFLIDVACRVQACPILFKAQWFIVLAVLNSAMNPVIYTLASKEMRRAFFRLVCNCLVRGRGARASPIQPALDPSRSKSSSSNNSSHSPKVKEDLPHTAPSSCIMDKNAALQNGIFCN
T1 sequence (P21453 whole entry): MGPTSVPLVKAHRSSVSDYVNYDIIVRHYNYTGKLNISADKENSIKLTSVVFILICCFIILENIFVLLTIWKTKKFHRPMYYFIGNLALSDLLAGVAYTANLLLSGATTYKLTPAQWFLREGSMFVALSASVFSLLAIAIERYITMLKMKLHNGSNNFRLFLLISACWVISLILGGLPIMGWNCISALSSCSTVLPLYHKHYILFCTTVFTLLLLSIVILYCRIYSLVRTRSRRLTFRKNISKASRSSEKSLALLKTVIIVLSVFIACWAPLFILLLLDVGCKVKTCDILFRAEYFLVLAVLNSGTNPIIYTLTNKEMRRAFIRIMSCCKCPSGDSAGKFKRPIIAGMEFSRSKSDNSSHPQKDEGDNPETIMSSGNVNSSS

| Structure (SMILES) | EC50 [1] | concentration at 24 h [2] | CL free (Liver microsome) | Activity (Rattus norvegicus [3]) | fraction unbound at 6 h [4] | fraction unbound at 6 h [5] | concentration at 3 h [6] | microsomal CLint at 1 µM [7] | Activity (Rattus norvegicus [8]) | concentration at 6 h [9] | Activity (Rattus norvegicus [10]) | CL (Rattus norvegicus [11]) | CL/F [12] | logD [13] | EC50 [14] | Ratio EC50 [15] | recovery at 6 h [16] | Activity [17] | concentration at 72 h [18] |
| --- | --- | --- | --- | --- | --- | --- | --- | --- | --- | --- | --- | --- | --- | --- | --- | --- | --- | --- | --- |
| CCc1cc(-c2noc(-c3cc(C)c(CN(C)C)s3)n2)cc(C)c1OC[C@@H](O)CNC(=O)CO | 660 nM | < 4 ng/mL | 8100 µL/min/mg | -56% | 0.15 | 0.012 | 106 ng/mL | 1220 µL/min/mg | -64% | 31 ng/mL | 5% | 14600 mL/min/kg | 275 mL/min/kg | 3.2 |  |  |  |  |  |
| CCc1cc(-c2noc(-c3ccc(CN(C)CC(C)C)c(C)c3)n2)cc(C)c1OC[C@@H](O)CNC(=O)CO | 570 nM |  |  |  | 0.001 | < 0.001 |  | 74 µL/min/mg |  |  |  |  |  | > 4.1 | 13 nM | 44 | < 80% |  |  |
| CCc1cc(-c2noc(-c3cc(C)cc(CN(C)CC(C)C)c3)n2)cc(C)c1OC[C@@H](O)CNC(=O)CO | 100 nM | 342 ng/mL | 740 µL/min/mg | -53% | 0.027 | < 0.001 | 1380 ng/mL | 20 µL/min/mg | -52% | 1120 ng/mL | -44% | 1330 mL/min/kg | 8 mL/min/kg | > 4.1 | 2.1 nM | 48 |  | inactive | 3.7 ng/mL |
| CCCCN(C)Cc1cc(C)cc(-c2nc(-c3cc(C)c(OC[C@@H](O)CNC(=O)CO)c(CC)c3)no2)c1 | 425 nM |  | 7300 µL/min/mg | -57% | 0.025 | < 0.001 |  | 183 µL/min/mg | -60% |  | -6% |  |  | > 4.1 | 2.6 nM | 163 | < 80% |  |  |
| CCc1cc(-c2noc(-c3cc(C)nc(CN(C)CC(C)C)c3)n2)cc(C)c1OC[C@@H](O)CNC(=O)CO | 560 nM | < 2 ng/mL | 1090 µL/min/mg | -75% | 0.18 | 0.004 | 385 ng/mL | 197 µL/min/mg | -80% | 176 ng/mL | 1% | 1970 mL/min/kg | 80 mL/min/kg | 3.8 | 3.2 nM | 175 | < 80% |  |  |
| CCc1cc(-c2noc(-c3cc(C)cc(CN(C)CC)c3)n2)cc(C)c1OC[C@@H](O)CNC(=O)CO | 1250 nM |  | > 5000 µL/min/mg | -58% | 0.25 | 0.012 |  | > 1250 µL/min/mg | -57% |  | 24% |  |  | 3.4 | 3.6 nM | 347 | < 80% |  |  |
| CCc1cc(-c2nc(-c3cc(C)c(OC[C@@H](O)CNC(=O)CO)c(CC)c3)no2)ccc1CN(C)C | 480 nM |  | 9200 µL/min/mg | -61% | 0.11 | 0.005 |  | 1010 µL/min/mg | -56% |  | 27% |  |  | 3.8 | 1.3 nM | 369 | < 80% |  |  |
| CCc1cc(-c2noc(-c3ccc(CNC(C)C)s3)n2)cc(C)c1OC[C@@H](O)CNC(=O)CO | > 10000 nM |  |  |  |  |  |  |  |  |  |  |  |  |  | 203 nM | > 49 |  |  |  |
| CCc1cc(-c2noc(-c3cc(C)nc(CN4CCCC4)c3)n2)cc(C)c1OC[C@@H](O)CNC(=O)CO | > 10000 nM |  |  |  |  |  |  |  |  |  |  |  |  |  | 95 nM | > 105 |  |  |  |
| CCc1cc(-c2noc(-c3cccc(CNC)c3)n2)cc(C)c1OC[C@@H](O)CNC(=O)CO | > 10000 nM |  |  |  |  |  |  |  |  |  |  |  |  |  | 190 nM | > 53 |  |  |  |
| CCc1cc(-c2noc(-c3sc(CN(C)CC(C)C)c(C)c3C)n2)cc(C)c1OC[C@@H](O)CNC(=O)CO | 2300 nM |  |  |  |  |  |  |  |  |  |  |  |  |  | 55 nM | 42 |  |  |  |
| CCc1cc(-c2noc(-c3cc(C)nc(CN(CC)CC)c3)n2)cc(C)c1OC[C@@H](O)CNC(=O)CO | 8100 nM |  |  |  |  |  |  |  |  |  |  |  |  |  | 45 nM | 180 |  |  |  |
| CCc1cc(-c2noc(-c3ccc(C)c(CN(C)CC)c3)n2)cc(C)c1OC[C@@H](O)CNC(=O)CO | 9000 nM |  |  |  |  |  |  |  |  |  |  |  |  |  | 285 nM | 32 |  |  |  |
| CCc1cc(-c2noc(-c3ccc(CN(C)CC)c(C)c3)n2)cc(C)c1OC[C@@H](O)CNC(=O)CO | 910 nM |  |  |  |  |  |  |  |  |  |  |  |  |  | 14 nM | 65 |  |  |  |
| CCc1cc(-c2noc(-c3cc(C)cc(CN(C)C)c3)n2)cc(C)c1OC[C@@H](O)CNC(=O)CO | 2000 nM |  | > 4800 µL/min/mg | -37% | 0.26 | 0.029 |  | > 1250 µL/min/mg | -44% |  | 21% |  |  | 2.8 |  |  |  |  |  |
| CCc1cc(-c2noc(-c3ccc(C)c(CN(C)CC(C)C)c3)n2)cc(C)c1OC[C@@H](O)CNC(=O)CO | 1200 nM |  |  |  |  |  |  |  |  |  |  |  |  |  | 97 nM | 12 |  |  |  |
| CCc1cc(-c2nc(-c3cc(C)c(OC[C@@H](O)CNC(=O)CO)c(CC)c3)no2)ccc1CN(C)CC | 100 nM |  |  |  |  |  |  |  |  |  |  |  |  |  | 1 nM | 100 |  |  |  |
